The target of data set [1] is Platelet-derived growth factor receptor beta (Homo sapiens) (UniProt P09619). Nature of the data set: Inhibition of PDGFRB at 1 uM. The gist of the method: (§1)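 KINOMEScan competition-binding panel of 442 kinases (386 nonmutant) tested at 1 μM. Binding is read as percent of control ligand competition; <10% of control counts as a hit for the S(10) score.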
In data set [2] the target is Tyrosine-protein kinase JAK2 (Homo sapiens) (UniProt O60674). The data set can be described thus: Inhibition of JAK2 at 1 uM. The gist of the method: as §1
The test system of data set [3] is Mus musculus. Nature of the data set: Inhibition of Histone H3 phosphorylation in tumor of human MV4-11 cells xenografted CrTacNCr-Fox1(nu) athymic mouse at 50 to 100 mg/kg, po bid for 4 days measured after 2 hrs post final dose. It counts as functional, organism-based. An outline of the steps: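 MV4-11 xenograft-bearing athymic mice dosed orally at 50 or 100 mg/kg twice daily for 4 days, starting 17 days after implantation. Tumors harvested 2 h after the final dose. Western blotting for phospho-histone H3 (S10) and phospho-Stat5 (Y694), with total histone H3, total Stat5 and GAPDH as loading controls.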

In data set [4] the test system is MV4-11. The data set can be described thus: Antitumor activity against human MV4-11 cells xenografted in CrTacNCr-Fox1(nu) athymic mouse assessed as reduction in tumor relapse at 50 to 100 mg/kg, po bid administered 10 days post implantation daily for 7 days measured after 60 days. The data set is classed as functional. Set-up: scale not given: the % may be the effect or the level left. The following applies: dose mg/kg 50-100. The gist of the method: (§2)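 Female adult CrTacNcr-Fox1(nu) athymic mice, s.c. 10^7 FLT3-ITD-positive MV4-11 cells; treatment began at 10 days (mean tumor volume at least 100 mm^3). Oral 50 or 100 mg/kg in 10% DMSO, 20% PEG 400, 5% Tween 80, 65% water, or vehicle alone; n = 5 per group. Dosed twice daily for 7 days, then once daily for 4 days; study ended day 60.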
On the technique in general: A xenograft is tissue or cells of one species grown in another, often human tumour cells in immunodeficient mice.

For data set [5], the system named is MV4-11. Nature of the data set: Antitumor activity against human MV4-11 cells xenografted in CrTacNCr-Fox1(nu) athymic mouse assessed as tumor growth inhibition at 50 mg/kg, po bid administered 10 days post implantation daily for 7 days measured after 11 days. It counts as functional. Also noted: scale not given: the % may be the effect or the level left. The gist of the method: as §2

Data set [6] deals with Mus musculus. Nature of the data set: Toxicity in CrTacNCr-Fox1(nu) athymic mouse assessed as adverse condition at 50 to 100 mg/kg, po administered 10 days post implantation daily for 7 days. It counts as organism-based. Also noted: dose 50-100 mg/kg, route oral. The following applies: in vivo.
In data set [7] the test system is Mus musculus. Nature of the data set: Toxicity in CrTacNCr-Fox1(nu) athymic mouse assessed as body weight loss at 50 to 100 mg/kg, po administered 10 days post implantation daily for 7 days. Set-up: dose 50-100 mg/kg, route oral. It counts as organism-based. Particulars: in vivo.
For data set [8], the system named is MV4-11. Nature of the data set: Antitumor activity against human MV4-11 cells xenografted in po dosed CrTacNCr-Fox1(nu) athymic mouse assessed as tumor growth inhibition administered 10 days post implantation twice daily for 7 days. The data set is classed as functional, organism-based. An outline of the steps:
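Female adult athymic nude mice implanted subcutaneously with 10^7 FLT3-ITD-positive MV4-11 cells; treatment started 10 days after implantation, once mean tumor volume was at least 100 mm^3. Oral dosing at 50 or 100 mg/kg (n = 5 per group), twice daily for 7 days, then once daily for a further 4 days. Vehicle: 10% DMSO, 20% PEG 400, 5% Tween 80, 65% water. Tumor volume followed to day 60.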

A short description of data set [9]: Oral bioavailability in Sprague-Dawley rat at 5 mg/kg. The data set is classed as ADME, organism-based. The following applies: in vivo. The gist of the method:
(§3)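 Female Sprague-Dawley rats, 5 mg/kg. Oral vehicle 10% DMSO, 5% Tween 80, 20% PEG400 in water; iv vehicle 10% DMSO, 5% Tween 20, 85% saline, 0.3% 1 M HCl. Serial tail-vein plasma at 15, 30 min and 2, 4, 6, 24 h. Methanol precipitation with olomoucine internal standard, then LC-MS (C18 BEH, positive ESI MRM).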

Data set [10] is described as follows: Lipophilicity, log D of the compound. Particulars: octanol/water. It counts as physicochemical.
Data set [11] is described as follows: Clearance in Sprague-Dawley rat at 5 mg/kg, iv. It counts as ADME, organism-based. Set-up: dose 5 mg/kg, route intravenous. The following applies: in vivo. An outline of the steps:
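Female Sprague–Dawley rats given 5 mg/kg iv in 10% DMSO, 5% Tween 20, 85% saline, 0.3% 1 M HCl. Serial tail vein bleeds at 15 and 30 min and 2, 4, 6, 24 h; plasma protein-precipitated with methanol with olomoucine internal standard; drug quantified by LC–MS (positive ESI MRM). Clearance given as L/h and mL/min/kg.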

Data set [12] in a line: Oral bioavailability in Balb/C mouse at 5 mg/kg. It counts as ADME, organism-based. The following applies: in vivo. The gist of the method:
(§4)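 Female Balb/C mice given 5 mg/kg po or iv in 10% DMSO, 5% Tween 20 in saline. Killed at 5, 15, 30 min and 1, 2, 4, 6, 24 h; plasma from cardiac blood. Methanol protein precipitation with olomoucine internal standard, then LC-MS (reverse-phase C18, positive ESI MRM).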

In data set [13] the test system is Mus musculus. The data set can be described thus: Volume of distribution in Balb/C mouse at 5 mg/kg, iv and 5 mg/kg, po. The following applies: in vivo. It counts as ADME, organism-based. An outline of the steps: as §4
The nature of data set [14]: Half life in Balb/C mouse at 5 mg/kg, iv. The data set is classed as ADME, organism-based. Set-up: dose 5 mg/kg, route intravenous. The following applies: in vivo. An outline of the steps:
as §4

A further data set has as its system Plasma. The data set can be described thus: Plasma protein binding in mouse. It counts as ADME, cell-free.
For the next data set, the system named is Caco-2. The data set can be described thus: Permeability across human Caco2 cells. It counts as ADME, cell-based.
Another data set addresses T1, Cytochrome P450 2A6 (Homo sapiens, UniProt P11509).
T1 sequence (P11509 whole entry): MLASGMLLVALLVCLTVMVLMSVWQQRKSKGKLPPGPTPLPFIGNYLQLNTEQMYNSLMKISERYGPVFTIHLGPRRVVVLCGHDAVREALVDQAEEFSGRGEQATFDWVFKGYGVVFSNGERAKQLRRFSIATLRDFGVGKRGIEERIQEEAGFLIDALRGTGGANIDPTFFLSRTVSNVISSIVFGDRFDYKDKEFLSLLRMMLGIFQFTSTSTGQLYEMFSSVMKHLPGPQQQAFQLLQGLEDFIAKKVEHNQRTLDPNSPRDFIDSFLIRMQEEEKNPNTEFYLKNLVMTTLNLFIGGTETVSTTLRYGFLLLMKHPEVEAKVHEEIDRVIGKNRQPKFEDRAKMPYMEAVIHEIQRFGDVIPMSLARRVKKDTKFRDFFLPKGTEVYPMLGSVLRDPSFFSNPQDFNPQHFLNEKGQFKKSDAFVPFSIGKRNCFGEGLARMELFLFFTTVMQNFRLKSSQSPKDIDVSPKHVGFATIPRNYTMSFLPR
The data set can be described thus: Inhibition of human liver microsome CYP2A6 by LC-MS-MS analysis. The data set is classed as ADME. The gist of the method:
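Pooled human liver microsomes (50 donors) at 0.5 mg/mL protein, incubated for 10 min with isoform-selective probe substrates. Metabolite formation was detected by LC–MS/MS with positive ESI.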
On the technique in general: Liver microsomes are vesicles of endoplasmic reticulum, rich in cytochrome P450 enzymes.

Data set [15] addresses Voltage-gated inwardly rectifying potassium channel KCNH2 (Homo sapiens, UniProt Q12809). The data set can be described thus: Inhibition of human ERG by whole-cell voltage clamping. The gist of the method: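 hERG tail current measured by whole-cell voltage clamp (Cyprotex) to obtain an IC50. Single-point screens were a separate high-throughput cell-based electrophysiology assay at 10 μM, with 0.3% DMSO vehicle and 1 μM cisapride as controls.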

Data set [16] in a line: Metabolic stability in human liver microsomes assessed as parent compound metabolism after 30 mins by LC-MS analysis. Particulars: read-out: Drug metabolism. It counts as ADME, Microsome. The gist of the method: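 Test compound at 10 μM with pooled mixed-gender human liver microsomes (1 mg/mL protein), NADPH 1 mM, UDPGA 2.5 mM and MgCl2 3 mM in 10 mM PBS at 37 °C for 0 and 30 min. Controls omit NADPH/UDPGA. Compound remaining measured by LC–MS; reported as percent of parent metabolized at 30 min.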

Data set [17] can be described thus: Half life in Sprague-Dawley rat at 5 mg/kg, iv. The following applies: in vivo. The data set is classed as ADME, organism-based. Also noted: dose 5 mg/kg, route intravenous. The gist of the method: as §3

Results on 1 compound are retold here after ChEMBL document CHEMBL2203264, “Optimization of imidazo[4,5-b]pyridine-based kinase inhibitors: identification of a dual FLT3/Aurora kinase inhibitor as an orally bioavailable preclinical development candidate for the treatment of acute myeloid leukemia” (J Med Chem, 2012).

Calls of active or inactive are those of the source. Where only a bound is given, the exact number is not on record here.

A word on the inhibition: it is the share of the control response that was lost under treatment. Broadly, the bioavailability is dose-corrected exposure relative to a reference, in per cent. Usually logD stands for lipophilicity at a set pH, counting ionised and neutral species. By clearance is commonly meant the rate of elimination divided by the concentration. For orientation: half-life means the time needed for the level to fall by half in the phase considered. In general, IC50 refers to the concentration needed to halve the response being measured.

Sequence of Voltage-gated inwardly rectifying potassium channel KCNH2 (Q12809 whole entry): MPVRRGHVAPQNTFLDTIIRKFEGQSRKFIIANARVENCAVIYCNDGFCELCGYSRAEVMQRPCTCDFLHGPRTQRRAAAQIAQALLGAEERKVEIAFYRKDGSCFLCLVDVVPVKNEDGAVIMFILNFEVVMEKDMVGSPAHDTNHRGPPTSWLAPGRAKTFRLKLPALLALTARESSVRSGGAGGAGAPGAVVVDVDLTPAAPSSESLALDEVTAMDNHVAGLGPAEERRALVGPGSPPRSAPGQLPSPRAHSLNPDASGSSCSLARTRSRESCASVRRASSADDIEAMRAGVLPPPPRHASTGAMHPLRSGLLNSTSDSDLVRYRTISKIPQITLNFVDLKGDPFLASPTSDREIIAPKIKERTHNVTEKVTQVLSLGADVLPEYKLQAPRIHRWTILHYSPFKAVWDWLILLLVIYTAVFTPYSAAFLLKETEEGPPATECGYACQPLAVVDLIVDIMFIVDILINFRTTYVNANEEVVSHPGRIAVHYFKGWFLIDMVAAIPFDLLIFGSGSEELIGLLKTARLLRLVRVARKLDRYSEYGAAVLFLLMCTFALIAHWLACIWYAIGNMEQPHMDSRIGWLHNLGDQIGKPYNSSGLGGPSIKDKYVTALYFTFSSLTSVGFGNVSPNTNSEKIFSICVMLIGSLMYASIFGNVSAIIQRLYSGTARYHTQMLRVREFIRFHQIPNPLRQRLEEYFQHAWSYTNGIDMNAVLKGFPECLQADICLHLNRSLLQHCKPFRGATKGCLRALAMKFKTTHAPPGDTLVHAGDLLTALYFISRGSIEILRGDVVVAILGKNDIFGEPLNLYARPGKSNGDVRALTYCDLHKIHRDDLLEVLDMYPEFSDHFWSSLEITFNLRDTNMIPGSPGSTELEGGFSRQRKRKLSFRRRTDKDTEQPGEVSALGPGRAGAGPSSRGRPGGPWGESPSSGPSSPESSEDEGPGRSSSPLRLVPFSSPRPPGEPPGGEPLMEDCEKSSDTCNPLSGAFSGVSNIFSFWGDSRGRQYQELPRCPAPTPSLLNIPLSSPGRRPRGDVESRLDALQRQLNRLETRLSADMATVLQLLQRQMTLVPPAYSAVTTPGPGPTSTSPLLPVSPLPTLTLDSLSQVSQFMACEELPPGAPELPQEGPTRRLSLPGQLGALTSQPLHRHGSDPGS
Sequence of Platelet-derived growth factor receptor beta (Homo sapiens) (P09619 whole entry): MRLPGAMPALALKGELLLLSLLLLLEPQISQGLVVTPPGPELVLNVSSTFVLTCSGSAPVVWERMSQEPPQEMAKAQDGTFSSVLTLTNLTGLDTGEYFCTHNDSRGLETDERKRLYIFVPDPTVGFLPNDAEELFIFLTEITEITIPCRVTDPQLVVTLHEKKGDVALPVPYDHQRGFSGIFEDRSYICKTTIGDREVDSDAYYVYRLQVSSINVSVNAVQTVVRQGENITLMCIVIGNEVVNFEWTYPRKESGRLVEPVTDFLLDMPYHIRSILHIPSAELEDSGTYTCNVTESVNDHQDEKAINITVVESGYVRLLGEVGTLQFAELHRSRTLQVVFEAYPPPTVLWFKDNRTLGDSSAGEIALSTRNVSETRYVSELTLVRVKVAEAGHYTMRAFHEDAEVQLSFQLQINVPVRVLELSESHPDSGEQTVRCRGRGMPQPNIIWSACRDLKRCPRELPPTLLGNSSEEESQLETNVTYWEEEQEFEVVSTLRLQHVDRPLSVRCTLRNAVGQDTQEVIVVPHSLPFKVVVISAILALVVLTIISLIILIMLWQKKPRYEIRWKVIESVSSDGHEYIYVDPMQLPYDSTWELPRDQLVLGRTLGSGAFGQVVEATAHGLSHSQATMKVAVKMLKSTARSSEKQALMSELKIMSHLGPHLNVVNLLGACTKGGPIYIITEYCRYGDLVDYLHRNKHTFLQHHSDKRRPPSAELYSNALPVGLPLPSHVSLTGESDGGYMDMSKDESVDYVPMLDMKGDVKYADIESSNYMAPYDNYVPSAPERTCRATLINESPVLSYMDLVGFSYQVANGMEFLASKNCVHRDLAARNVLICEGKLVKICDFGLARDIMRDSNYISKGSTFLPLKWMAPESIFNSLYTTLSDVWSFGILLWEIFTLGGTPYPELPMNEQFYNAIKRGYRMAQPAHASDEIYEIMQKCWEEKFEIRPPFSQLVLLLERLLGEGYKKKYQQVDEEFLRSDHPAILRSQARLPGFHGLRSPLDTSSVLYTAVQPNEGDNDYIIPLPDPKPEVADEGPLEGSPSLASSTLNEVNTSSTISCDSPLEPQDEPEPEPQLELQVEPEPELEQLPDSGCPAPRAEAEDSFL
Sequence of Tyrosine-protein kinase JAK2 (Homo sapiens) (O60674 whole entry): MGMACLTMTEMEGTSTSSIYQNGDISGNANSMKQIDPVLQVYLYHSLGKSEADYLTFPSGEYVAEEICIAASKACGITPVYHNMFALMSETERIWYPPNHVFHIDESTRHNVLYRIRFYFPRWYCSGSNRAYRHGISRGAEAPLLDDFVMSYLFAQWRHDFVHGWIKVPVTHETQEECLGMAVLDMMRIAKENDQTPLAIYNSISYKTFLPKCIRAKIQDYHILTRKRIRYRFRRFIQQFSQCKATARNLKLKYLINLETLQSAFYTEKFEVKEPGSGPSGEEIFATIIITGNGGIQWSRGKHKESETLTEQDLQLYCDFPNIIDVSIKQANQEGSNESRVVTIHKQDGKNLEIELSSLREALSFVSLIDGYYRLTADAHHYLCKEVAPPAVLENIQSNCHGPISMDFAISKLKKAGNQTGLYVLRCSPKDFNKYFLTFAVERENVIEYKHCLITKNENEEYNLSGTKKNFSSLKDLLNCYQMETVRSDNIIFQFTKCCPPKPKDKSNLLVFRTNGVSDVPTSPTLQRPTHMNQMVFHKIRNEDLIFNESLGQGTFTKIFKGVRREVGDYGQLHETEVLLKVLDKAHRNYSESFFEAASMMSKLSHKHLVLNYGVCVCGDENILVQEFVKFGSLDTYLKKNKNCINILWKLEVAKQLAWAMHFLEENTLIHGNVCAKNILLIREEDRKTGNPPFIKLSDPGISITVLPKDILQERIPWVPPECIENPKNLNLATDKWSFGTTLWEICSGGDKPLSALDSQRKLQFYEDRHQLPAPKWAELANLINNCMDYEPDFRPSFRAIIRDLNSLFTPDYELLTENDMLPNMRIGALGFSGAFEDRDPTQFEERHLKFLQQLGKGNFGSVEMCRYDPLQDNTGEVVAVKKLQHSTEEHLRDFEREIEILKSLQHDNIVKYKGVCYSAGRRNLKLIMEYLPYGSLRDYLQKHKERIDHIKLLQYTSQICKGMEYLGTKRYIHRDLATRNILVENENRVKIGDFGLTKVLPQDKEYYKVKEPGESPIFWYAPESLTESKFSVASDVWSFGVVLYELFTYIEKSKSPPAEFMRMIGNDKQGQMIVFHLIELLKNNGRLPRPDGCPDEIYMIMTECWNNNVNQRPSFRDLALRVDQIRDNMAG

In the case of `Cc1nn(C)cc1-c1nc2c(N3CCN(Cc4ccc(Cl)cc4)CC3)c(Cl)cnc2[nH]1` [MOBINITINIB], the inhibition in data set [1] was found to be 4%; in data set [2], 1.3%. In the data set with Mus musculus [3], the inhibition entry is “Active”. The Activity is given as 60% in the data set on MV4-11 [4], 42% in the data set on MV4-11 [5], “Non-toxic” in the data set with Mus musculus [6] and “Non-toxic” in the data set with Mus musculus [7]. For the same compound, the TGI entry with MV4-11 [8] is “Dose-dependent effect”. The values for the bioavailability in data set [9] and in [12] were 79% and 100%, respectively. The log distribution coefficient (logD) in data set [10] amounted to 3.84. The same compound had a clearance in data set [11] of 0.95 mL/min. The compound further yielded a Vd in the data set on Mus musculus [13] of 3.3 L/kg. The results for the half-life in data set [14] and in [17] were 0.84 h and 4.62 h, respectively. For the same compound, the PPB in the data set with Plasma was 97.3%. The compound further displayed a permeability with Caco-2 of 18.6 ×10⁻⁶ cm/s. In addition, the IC50 against Cytochrome P450 2A6 was more than 10 µM; in data set [15], more than 25 µM. Moreover, the metabolised at 0.5 h in data set [16] was 10%.
